Data published in ChEMBL document CHEMBL5257027 (Eur J Med Chem, 2016).

What was measured:
[1] = tested on: Panel renal (Carcinoma cell lines); experiment: Antiproliferative activity against human Panel renal (8 Carcinoma cell lines) assessed as reduction in mean cell growth; type: functional
Procedure, shortened: (§1)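 NCI five-dose testing across the 58-line panel gives GI50, TGI and LC50 for each line. Subpanel lines report mean GI50 for each of the nine cancer types.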

[2] = tested on: Panel leukemia (Carcinoma cell lines); experiment: Antiproliferative activity against human Panel leukemia (5 Carcinoma cell lines) assessed as reduction in mean cell growth; type: functional; procedure, shortened: as §1
NCI/ADR-RES [3] = experiment: Cytotoxicity against human NCI/ADR-RES cells; type: functional
Procedure, shortened: (§2)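 Run in the US NCI 58-cell-line screen covering nine cancer types (leukemia, NSCLC, colon, CNS, melanoma, ovarian, renal, prostate, breast). Five-dose mode gave GI50, TGI and LC50 values for each cell line. In the single-dose pre-screen, % inhibition was taken as 100 minus growth percentage.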

COLO 205 [4] = experiment: Antiproliferative activity against human COLO 205 cells assessed as inhibition of cell growth at 10 uM; type: functional
Procedure, shortened: (§3)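 NCI 58-cell-line screen covering leukemia, NSCLC, colon, CNS, melanoma, ovarian, renal, prostate and breast lines. Compounds given once at […] (micromolar per the line). Percent inhibition taken as 100 minus growth percent. Panel line reports the mean over all 58 lines.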

MDA-MB-468 [5] = experiment: Cytotoxicity against human MDA-MB-468 cells; type: functional; settings: read-out: LC50 (the source's name); procedure, shortened: as §2
[6] = target: Mitogen-activated protein kinase 14 (Homo sapiens) (UniProt Q16539); experiment: Inhibition of MAPK14 (p38 alpha) (unknown origin) at 10 uM using […] as substrate incubated for 40 mins in presence of [gamma33P]ATP by scintillation counting based hotspot kinase assay relative to control
[7] = tested on: Panel colon (Carcinoma cell lines); experiment: Antiproliferative activity against human Panel colon (7 Carcinoma cell lines) assessed as reduction in mean cell growth; type: functional; procedure, shortened: as §1
HCT-15 [8] = experiment: Antiproliferative activity against human HCT-15 cells assessed as reduction in cell growth; type: functional; procedure, shortened: as §1
[9] = tested on: Panel breast (Carcinoma cell lines); experiment: Antiproliferative activity against human Panel breast (6 Carcinoma cell lines) assessed as reduction in mean cell growth; type: functional; procedure, shortened: as §1
SK-MEL-5 [10] = experiment: Cytotoxicity against human SK-MEL-5 cells; type: functional; procedure, shortened: as §2
[11] = target: T1, RAF proto-oncogene serine/threonine-protein kinase (Homo sapiens, UniProt P04049); experiment: Inhibition of RAF1 (unknown origin) using […] as substrate incubated for 40 mins in presence of [gamma33P]ATP by scintillation counting based hotspot kinase assay
Procedure, shortened: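 IC50 from a radiometric assay. Kinase (5–10 mU) is incubated in 25 mM Tris pH 7.5 with 0.02 mM EGTA, 0.66 mg/mL myelin basic protein as substrate, 10 mM magnesium acetate and [γ33P]ATP. Mg-ATP starts the reaction, which runs 40 min at room temperature. It is stopped with 3% phosphoric acid, captured on filtermat, washed and counted by scintillation.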

COLO 205 [12] = experiment: Antiproliferative activity against human COLO 205 cells assessed as total growth inhibition; type: functional; procedure, shortened: as §1
[13] = target: Serine/threonine-protein kinase B-raf (Homo sapiens, UniProt P15056, V600E); experiment: Inhibition of B-RAF V600E mutant (unknown origin) using […] as substrate incubated for 40 mins in presence of [gamma33P]ATP by scintillation counting based hotspot kinase assay
[14] = tested on: Panel ovarian (Carcinoma cell lines); experiment: Antiproliferative activity against human Panel ovarian (7 Carcinoma cell lines) assessed as reduction in mean cell growth; type: functional; procedure, shortened: as §1
SNB-75 [15] = experiment: Antiproliferative activity against human SNB-75 cells assessed as total growth inhibition; type: functional; procedure, shortened: as §1
[16] = tested on: Panel melanoma (Carcinoma cell lines); experiment: Antiproliferative activity against human Panel melanoma (9 Carcinoma cell lines) assessed as reduction in mean cell growth; type: functional; procedure, shortened: as §1
HCT-15 [17] = experiment: Cytotoxicity against human HCT-15 cells; type: functional; settings: read-out: LC50 (the source's name); procedure, shortened: as §2
L132 = experiment: Cytotoxicity against human L132 cells assessed as reduction in cell growth at 31.3 to 100 uM relative to control; type: toxicity, cell-based; design: scale not given: the % may be the effect or the level left; settings: l132, 100 µM, dose 31.3-100 µM
SK-MEL-5 [18] = experiment: Antiproliferative activity against human SK-MEL-5 cells assessed as reduction in cell growth; type: functional; procedure, shortened: as §1
SNB-75 [19] = experiment: Antiproliferative activity against human SNB-75 cells assessed as reduction in cell growth; type: functional; procedure, shortened: as §1
[20] = target: Tyrosine-protein kinase ABL1 (Homo sapiens) (UniProt P00519); experiment: Inhibition of ABL (unknown origin) at 10 uM using […] as substrate incubated for 40 mins in presence of [gamma33P]ATP by scintillation counting based hotspot kinase assay relative to control
HCC 2998 = experiment: Antiproliferative activity against human HCC 2998 cells assessed as inhibition of cell growth at 10 uM; type: functional; procedure, shortened: as §3
[21] = tested on: Panel prostate (Carcinoma cell lines); experiment: Antiproliferative activity against human Panel prostate (2 Carcinoma cell lines) assessed as reduction in mean cell growth; type: functional; procedure, shortened: as §1
NCI/ADR-RES [22] = experiment: Antiproliferative activity against human NCI/ADR-RES cells assessed as reduction in cell growth; type: functional; procedure, shortened: as §1
SK-MEL-5 [23] = experiment: Antiproliferative activity against human SK-MEL-5 cells assessed as total growth inhibition; type: functional; procedure, shortened: as §1
RXF 393 [24] = experiment: Antiproliferative activity against human RXF 393 cells assessed as total growth inhibition; type: functional; procedure, shortened: as §1
HOP-92 [25] = experiment: Antiproliferative activity against human HOP-92 cells assessed as total growth inhibition; type: functional; procedure, shortened: as §1
NCI/ADR-RES [26] = experiment: Antiproliferative activity against human NCI/ADR-RES cells assessed as total growth inhibition; type: functional; procedure, shortened: as §1
HCT-15 [27] = experiment: Antiproliferative activity against human HCT-15 cells assessed as total growth inhibition; type: functional; procedure, shortened: as §1
PC-3 [28] = experiment: Antiproliferative activity against human PC-3 cells assessed as total growth inhibition; type: functional; procedure, shortened: as §1
[29] = target: T1, RAF proto-oncogene serine/threonine-protein kinase; experiment: Inhibition of RAF1 (unknown origin) at 10 uM using […] as substrate incubated for 40 mins in presence of [gamma33P]ATP by scintillation counting based hotspot kinase assay relative to control
K562 [30] = experiment: Antiproliferative activity against human K562 cells assessed as total growth inhibition; type: functional; procedure, shortened: as §1
Homo sapiens = species: Homo sapiens; experiment: Inhibition of ABL […] mutant (unknown origin) at 10 uM using […] as substrate incubated for 40 mins in presence of [gamma33P]ATP by scintillation counting based hotspot kinase assay relative to control
COLO 205 [31] = experiment: Antiproliferative activity against human COLO 205 cells assessed as reduction in cell growth; type: functional; procedure, shortened: as §1
HOP-92 [32] = experiment: Antiproliferative activity against human HOP-92 cells assessed as reduction in cell growth; type: functional; procedure, shortened: as §1
MDA-MB-468 [33] = experiment: Antiproliferative activity against human MDA-MB-468 cells assessed as total growth inhibition; type: functional; procedure, shortened: as §1
K562 [34] = experiment: Cytotoxicity against human k562 cells; type: functional; settings: read-out: LC50 (the source's name); procedure, shortened: as §2
[35] = Antiproliferative activity against human Panel non-small cell lung cancer (8 Carcinoma cell lines) assessed as reduction in mean cell growth; type: functional; settings: Non-small cell lung cancer cell line; procedure, shortened: as §1
[36] = target: Epidermal growth factor receptor (Homo sapiens) (UniProt P00533); experiment: Inhibition of EGFR (unknown origin) at 10 uM using […] as substrate incubated for 40 mins in presence of [gamma33P]ATP by scintillation counting based hotspot kinase assay relative to control
HOP-92 [37] = experiment: Cytotoxicity against human HOP-92 cells; type: functional; procedure, shortened: as §2
COLO 205 [38] = experiment: Cytotoxicity against human COLO 205 cells; type: functional; procedure, shortened: as §2
K562 [39] = experiment: Antiproliferative activity against human K562 cells assessed as reduction in cell growth; type: functional; procedure, shortened: as §1
RXF 393 [40] = experiment: Antiproliferative activity against human RXF 393 cells assessed as reduction in cell growth; type: functional; procedure, shortened: as §1
[41] = tested on: Serine/threonine-protein kinase B-raf (Homo sapiens), P15056 [V600E]; experiment: Inhibition of B-RAF V600E mutant (unknown origin) at 10 uM using […] as substrate incubated for 40 mins in presence of [gamma33P]ATP by scintillation counting based hotspot kinase assay relative to control
[42] = target: Serine/threonine-protein kinase B-raf (Homo sapiens) (UniProt P15056); experiment: Inhibition of B-RAF (unknown origin) at 10 uM using […] as substrate incubated for 40 mins in presence of [gamma33P]ATP by scintillation counting based hotspot kinase assay relative to control
[43] = tested on: Panel CNS (Carcinoma cell lines); experiment: Antiproliferative activity against human Panel CNS (6 Carcinoma cell lines) assessed as reduction in mean cell growth; type: functional; procedure, shortened: as §1
SNB-75 [44] = experiment: Cytotoxicity against human SNB-75 cells; type: functional; settings: read-out: LC50 (the source's name); procedure, shortened: as §2
[45] = Antiproliferative activity against human Panel NCI-58 (58 Carcinoma cell lines) assessed as reduction in mean cell growth at 10 uM; type: functional; design: scale not given: the % may be the effect or the level left; procedure, shortened: as §3
PC-3 [46] = experiment: Cytotoxicity against human PC-3 cells; type: functional; procedure, shortened: as §2
MDA-MB-468 [47] = experiment: Antiproliferative activity against human MDA-MB-468 cells assessed as reduction in cell growth; type: functional; procedure, shortened: as §1
RXF 393 [48] = experiment: Cytotoxicity against human RXF 393 cells; type: functional; procedure, shortened: as §2
LOX IMVI = experiment: Antiproliferative activity against human LOX IMVI cells assessed as inhibition of cell growth at 10 uM; type: functional; procedure, shortened: as §3
PC-3 [49] = experiment: Antiproliferative activity against human PC-3 cells assessed as reduction in cell growth; type: functional; procedure, shortened: as §1

T1 sequence (P04049 whole entry): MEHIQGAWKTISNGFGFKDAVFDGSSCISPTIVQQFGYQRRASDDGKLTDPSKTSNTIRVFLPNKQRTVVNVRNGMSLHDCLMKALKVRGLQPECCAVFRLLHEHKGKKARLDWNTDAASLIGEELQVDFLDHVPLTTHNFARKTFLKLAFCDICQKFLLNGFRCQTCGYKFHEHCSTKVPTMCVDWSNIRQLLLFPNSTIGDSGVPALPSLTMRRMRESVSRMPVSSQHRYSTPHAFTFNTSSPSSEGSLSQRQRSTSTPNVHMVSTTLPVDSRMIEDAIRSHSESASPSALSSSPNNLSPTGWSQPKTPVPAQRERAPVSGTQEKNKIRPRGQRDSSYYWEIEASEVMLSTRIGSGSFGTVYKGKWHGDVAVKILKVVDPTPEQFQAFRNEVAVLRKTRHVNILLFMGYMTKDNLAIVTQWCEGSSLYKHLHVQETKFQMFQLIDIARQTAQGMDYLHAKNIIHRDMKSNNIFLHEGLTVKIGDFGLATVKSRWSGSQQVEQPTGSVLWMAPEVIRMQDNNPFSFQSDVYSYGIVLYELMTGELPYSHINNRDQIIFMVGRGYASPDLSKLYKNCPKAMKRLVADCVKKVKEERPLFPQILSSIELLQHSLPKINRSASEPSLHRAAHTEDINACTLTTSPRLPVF
Serine/threonine-protein kinase B-raf, sequence (P15056 2-766 V600E limits assumed): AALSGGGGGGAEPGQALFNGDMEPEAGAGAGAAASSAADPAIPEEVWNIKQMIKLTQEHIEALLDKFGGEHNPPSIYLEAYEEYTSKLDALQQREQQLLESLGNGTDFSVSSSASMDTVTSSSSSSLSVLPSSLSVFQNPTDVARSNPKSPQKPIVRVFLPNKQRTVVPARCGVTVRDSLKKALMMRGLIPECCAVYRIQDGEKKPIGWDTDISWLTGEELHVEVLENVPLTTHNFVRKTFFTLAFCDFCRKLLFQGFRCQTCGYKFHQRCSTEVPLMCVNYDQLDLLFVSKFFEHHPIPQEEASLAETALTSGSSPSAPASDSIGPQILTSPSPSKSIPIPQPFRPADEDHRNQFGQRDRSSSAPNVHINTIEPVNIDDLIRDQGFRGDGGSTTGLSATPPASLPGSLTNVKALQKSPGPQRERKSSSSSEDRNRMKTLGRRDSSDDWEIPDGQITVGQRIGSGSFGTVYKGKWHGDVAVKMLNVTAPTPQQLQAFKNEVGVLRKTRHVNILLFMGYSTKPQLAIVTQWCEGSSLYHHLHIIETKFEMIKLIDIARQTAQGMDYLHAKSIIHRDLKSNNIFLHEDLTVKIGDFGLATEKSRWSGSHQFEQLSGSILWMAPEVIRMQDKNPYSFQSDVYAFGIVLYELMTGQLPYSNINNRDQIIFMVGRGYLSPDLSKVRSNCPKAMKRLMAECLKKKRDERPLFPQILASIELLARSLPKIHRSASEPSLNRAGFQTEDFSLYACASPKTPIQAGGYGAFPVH
Serine/threonine-protein kinase B-raf (Homo sapiens), P15056 [V600E], sequence (P15056 whole entry V600E): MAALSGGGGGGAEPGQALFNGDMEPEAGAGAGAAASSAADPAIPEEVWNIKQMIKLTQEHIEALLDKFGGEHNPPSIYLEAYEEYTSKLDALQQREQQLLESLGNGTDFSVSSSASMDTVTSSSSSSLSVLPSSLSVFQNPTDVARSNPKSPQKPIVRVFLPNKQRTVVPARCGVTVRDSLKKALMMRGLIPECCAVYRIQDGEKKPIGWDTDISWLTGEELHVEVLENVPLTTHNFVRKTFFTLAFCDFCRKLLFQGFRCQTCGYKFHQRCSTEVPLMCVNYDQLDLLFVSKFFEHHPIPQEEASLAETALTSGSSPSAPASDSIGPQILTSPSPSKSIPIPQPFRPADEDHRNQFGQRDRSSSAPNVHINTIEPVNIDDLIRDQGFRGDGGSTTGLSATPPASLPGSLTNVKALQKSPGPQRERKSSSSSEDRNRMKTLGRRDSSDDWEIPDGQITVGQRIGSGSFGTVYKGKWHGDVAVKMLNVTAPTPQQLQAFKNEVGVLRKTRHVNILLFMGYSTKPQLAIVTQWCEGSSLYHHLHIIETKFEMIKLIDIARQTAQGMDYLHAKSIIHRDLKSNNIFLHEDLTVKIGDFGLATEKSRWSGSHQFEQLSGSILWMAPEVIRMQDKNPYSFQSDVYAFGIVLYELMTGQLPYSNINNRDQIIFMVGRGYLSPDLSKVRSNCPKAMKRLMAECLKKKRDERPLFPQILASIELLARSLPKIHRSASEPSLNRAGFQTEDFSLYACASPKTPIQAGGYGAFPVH
Epidermal growth factor receptor (Homo sapiens), sequence (P00533 whole entry): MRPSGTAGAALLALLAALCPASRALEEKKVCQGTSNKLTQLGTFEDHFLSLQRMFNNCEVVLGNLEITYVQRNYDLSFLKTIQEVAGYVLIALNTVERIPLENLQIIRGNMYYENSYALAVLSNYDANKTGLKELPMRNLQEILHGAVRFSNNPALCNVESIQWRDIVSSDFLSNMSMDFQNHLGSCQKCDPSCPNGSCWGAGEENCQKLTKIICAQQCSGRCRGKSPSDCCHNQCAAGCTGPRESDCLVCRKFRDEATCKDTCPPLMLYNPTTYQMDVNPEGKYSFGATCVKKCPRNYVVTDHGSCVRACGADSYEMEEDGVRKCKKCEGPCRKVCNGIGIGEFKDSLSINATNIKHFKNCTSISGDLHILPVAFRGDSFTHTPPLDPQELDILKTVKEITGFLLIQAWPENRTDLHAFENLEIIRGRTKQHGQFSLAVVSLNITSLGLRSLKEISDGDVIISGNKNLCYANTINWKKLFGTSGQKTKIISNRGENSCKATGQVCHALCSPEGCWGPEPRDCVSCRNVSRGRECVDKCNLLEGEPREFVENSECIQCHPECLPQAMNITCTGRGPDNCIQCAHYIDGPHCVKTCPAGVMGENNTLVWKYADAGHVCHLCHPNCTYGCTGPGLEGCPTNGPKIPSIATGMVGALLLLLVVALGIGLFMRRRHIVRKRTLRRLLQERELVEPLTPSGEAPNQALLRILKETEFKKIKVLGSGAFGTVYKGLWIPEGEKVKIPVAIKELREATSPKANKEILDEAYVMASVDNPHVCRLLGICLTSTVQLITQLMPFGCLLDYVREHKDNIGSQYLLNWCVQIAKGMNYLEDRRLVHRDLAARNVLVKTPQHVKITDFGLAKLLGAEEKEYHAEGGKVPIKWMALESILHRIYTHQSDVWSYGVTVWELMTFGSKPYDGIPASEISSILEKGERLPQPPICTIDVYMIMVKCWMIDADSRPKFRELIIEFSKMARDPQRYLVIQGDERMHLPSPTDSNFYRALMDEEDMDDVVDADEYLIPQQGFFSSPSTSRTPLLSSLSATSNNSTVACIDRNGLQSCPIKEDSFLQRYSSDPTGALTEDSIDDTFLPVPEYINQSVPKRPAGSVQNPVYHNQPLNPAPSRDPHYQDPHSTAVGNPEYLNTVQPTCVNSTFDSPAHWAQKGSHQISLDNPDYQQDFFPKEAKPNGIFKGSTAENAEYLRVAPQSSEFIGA
Tyrosine-protein kinase ABL1 (Homo sapiens), sequence (P00519 whole entry): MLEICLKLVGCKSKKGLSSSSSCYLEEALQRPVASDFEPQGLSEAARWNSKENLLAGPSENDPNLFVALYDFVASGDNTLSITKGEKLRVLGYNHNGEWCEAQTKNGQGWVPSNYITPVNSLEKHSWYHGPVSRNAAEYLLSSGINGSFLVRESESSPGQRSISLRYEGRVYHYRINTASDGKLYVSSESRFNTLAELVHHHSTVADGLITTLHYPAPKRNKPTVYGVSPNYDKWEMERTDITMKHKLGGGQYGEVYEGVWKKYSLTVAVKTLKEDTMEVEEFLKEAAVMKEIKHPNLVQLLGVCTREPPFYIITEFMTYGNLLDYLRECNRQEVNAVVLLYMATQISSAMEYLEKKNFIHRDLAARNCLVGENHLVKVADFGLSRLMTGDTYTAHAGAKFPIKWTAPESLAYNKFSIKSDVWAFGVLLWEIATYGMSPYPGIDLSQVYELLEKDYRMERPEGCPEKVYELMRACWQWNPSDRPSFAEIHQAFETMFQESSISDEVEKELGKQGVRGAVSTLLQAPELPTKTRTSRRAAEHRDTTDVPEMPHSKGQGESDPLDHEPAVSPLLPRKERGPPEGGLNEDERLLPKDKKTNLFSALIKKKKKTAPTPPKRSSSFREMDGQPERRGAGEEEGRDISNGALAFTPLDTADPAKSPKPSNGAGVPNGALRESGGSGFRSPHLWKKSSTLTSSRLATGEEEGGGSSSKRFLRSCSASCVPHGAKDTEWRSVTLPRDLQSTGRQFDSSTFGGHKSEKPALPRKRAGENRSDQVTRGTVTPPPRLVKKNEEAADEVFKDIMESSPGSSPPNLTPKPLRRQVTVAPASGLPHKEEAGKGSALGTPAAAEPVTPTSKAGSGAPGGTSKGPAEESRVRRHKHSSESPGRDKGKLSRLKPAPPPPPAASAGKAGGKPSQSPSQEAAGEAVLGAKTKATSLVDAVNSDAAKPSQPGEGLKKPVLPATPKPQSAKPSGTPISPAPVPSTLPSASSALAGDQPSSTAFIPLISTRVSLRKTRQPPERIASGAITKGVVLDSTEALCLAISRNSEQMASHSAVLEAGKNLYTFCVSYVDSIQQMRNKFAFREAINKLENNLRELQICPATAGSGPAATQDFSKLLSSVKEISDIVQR
Serine/threonine-protein kinase B-raf (Homo sapiens), sequence (P15056 whole entry): as the sequence (P15056 whole entry V600E) above, with E600V counted along it
Mitogen-activated protein kinase 14 (Homo sapiens), sequence (Q16539 whole entry): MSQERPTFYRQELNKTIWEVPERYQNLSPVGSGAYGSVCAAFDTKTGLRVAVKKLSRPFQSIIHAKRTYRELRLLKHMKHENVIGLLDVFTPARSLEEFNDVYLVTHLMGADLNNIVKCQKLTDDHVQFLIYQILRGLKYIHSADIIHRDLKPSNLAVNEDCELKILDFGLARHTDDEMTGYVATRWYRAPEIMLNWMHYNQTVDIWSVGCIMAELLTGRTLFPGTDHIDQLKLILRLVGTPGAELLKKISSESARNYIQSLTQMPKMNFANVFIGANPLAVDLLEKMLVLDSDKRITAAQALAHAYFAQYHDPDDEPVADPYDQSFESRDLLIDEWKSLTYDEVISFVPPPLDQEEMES

COc1cccc(-c2nn(-c3ccccc3)cc2-c2ccnc(NCCCNC(=O)Nc3ccc(Cl)c(Cl)c3)c2)c1
GI50 [1]: 3.14 µM | GI50 [2]: 2.31 µM | LC50 (NCI/ADR-RES [3]): 86.9 µM | inhibition at 10 µM (COLO 205 [4]): 145% | CC50 (MDA-MB-468 [5]): 9.82 µM | inhibition [6]: 45.8% | GI50 [7]: 2.44 µM | GI50 (HCT-15 [8]): 2.4 µM | GI50 [9]: 2.69 µM | LC50 (SK-MEL-5 [10]): 6.3 µM | IC50 [11]: 1.5 µM | TGI (COLO 205 [12]): 3.82 µM | IC50 [13]: 0.77 µM | GI50 [14]: 3.74 µM | TGI (SNB-75 [15]): 19.2 µM | GI50 [16]: 1.89 µM | CC50 (HCT-15 [17]): 29.1 µM | Activity (L132): 50% | GI50 (SK-MEL-5 [18]): 1.75 µM | GI50 (SNB-75 [19]): 2.52 µM | inhibition [20]: 7.7% | inhibition at 10 µM (HCC 2998): 162% | GI50 [21]: 4.71 µM | GI50 (NCI/ADR-RES [22]): 2.19 µM | TGI (SK-MEL-5 [23]): 3.32 µM | TGI (RXF 393 [24]): 4.87 µM | TGI (HOP-92 [25]): 7.68 µM | TGI (NCI/ADR-RES [26]): 5.39 µM | TGI (HCT-15 [27]): 6.66 µM | TGI (PC-3 [28]): 22.4 µM | inhibition [29]: 87.7% | TGI (K562 [30]): 5.85 µM | inhibition (Homo sapiens): 6.38% | GI50 (COLO 205 [31]): 1.87 µM | GI50 (HOP-92 [32]): 2.32 µM | TGI (MDA-MB-468 [33]): 4.34 µM | CC50 (K562 [34]): 100 µM | GI50 [35]: 3.51 µM | inhibition [36]: 3.38% | LC50 (HOP-92 [37]): 71 µM | LC50 (lethal concentration 50%) (COLO 205 [38]): 7.8 µM | GI50 (K562 [39]): 2.38 µM | GI50 (RXF 393 [40]): 1.8 µM | inhibition [41]: 90.4% | inhibition [42]: 56.9% | GI50 [43]: 2.93 µM | CC50 (SNB-75 [44]): 100 µM | Activity [45]: 104.1% | LC50 (PC-3 [46]): 100 µM | GI50 (MDA-MB-468 [47]): 1.92 µM | LC50 (RXF 393 [48]): 23 µM | inhibition at 10 µM (LOX IMVI): 192% | GI50 (PC-3 [49]): 3.96 µM
